Consider one compound from ChEMBL document CHEMBL1138913, “Synthesis, structure analysis, and antitumor activity of 3,6-disubstituted-1,4-dihydro-1,2,4,5-tetrazine derivatives” (2006).

Holding throughout (format): functional
Assay [1] has as its system P388. The assay can be described thus: Antiproliferative activity against mouse P388 cell line at 10 umol/L by MTT method. An outline of the steps: (§1)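 P-388 and HL-60 cells were tested in vitro by MTT assay over five tenfold concentrations from 10^-4 to 10^-8 mol/L. Each value is the percent inhibition ratio of cancer cell growth at that concentration.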
Background: Tetrazolium dyes change colour on reduction, which living cells bring about.

In assay [2] the test system is A549. The assay can be described thus: Antiproliferative activity against human A549 cell line at 100 umol/L by SRB method. An outline of the steps: (§2)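 Growth inhibition of A-549 and BEL-7402 cells was measured in vitro by sulforhodamine B (SRB) staining. Compounds were tested across five tenfold concentrations from 10^-4 to 10^-8 mol/L, and each value is reported as the percent inhibition ratio of cell growth at that concentration.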
A general note: The SRB assay estimates cell density from bound dye.

Assay [3] concerns P388. The assay can be described thus: Antiproliferative activity against mouse P388 cell line at 100 umol/L by MTT method. An outline of the steps:
as §1

The subject of assay [4] is HL-60. The assay can be described thus: Antiproliferative activity against human HL60 cell line at 10 umol/L by MTT method. An outline of the steps:
as §1

Assay [5] concerns P388. The assay can be described thus: Antiproliferative activity against mouse P388 cell line at 0.1 umol/L by MTT method. An outline of the steps: as §1
Assay [6] concerns HL-60. The assay can be described thus: Antiproliferative activity against human HL60 cell line at 0.1 umol/L by MTT method. An outline of the steps: as §1
The test system of assay [7] is A549. The assay can be described thus: Antiproliferative activity against human A549 cell line at 1 umol/L by SRB method. An outline of the steps: as §2
Assay [8] has as its system P388. The assay can be described thus: Antiproliferative activity against mouse P388 cell line at 0.01 umol/L by MTT method. An outline of the steps: as §1
Assay [9] concerns A549. The assay can be described thus: Antiproliferative activity against human A549 cell line at 0.01 umol/L by SRB method. An outline of the steps:
as §2

The test system of assay [10] is Bel-7402. The assay can be described thus: Antiproliferative activity against human BEL-7402 cell line at 0.01 umol/L by SRB method. An outline of the steps:
as §2

Assay [11] has as its system A549. The assay can be described thus: Antiproliferative activity against human A549 cell line at 0.1 umol/L by SRB method. An outline of the steps:
as §2

In assay [12] the test system is HL-60. The assay can be described thus: Antiproliferative activity against human HL60 cell line at 0.01 umol/L by MTT method. An outline of the steps: as §1
The subject of assay [13] is Bel-7402. The assay can be described thus: Antiproliferative activity against human BEL-7402 cell line at 0.1 umol/L by SRB method. An outline of the steps:
as §2

The test system of assay [14] is HL-60. The assay can be described thus: Antiproliferative activity against human HL60 cell line at 100 umol/L by MTT method. An outline of the steps: as §1
The test system of assay [15] is A549. The assay can be described thus: Antiproliferative activity against human A549 cell line at 10 umol/L by SRB method. An outline of the steps: as §2
For assay [16], the system named is P388. The assay can be described thus: Antiproliferative activity against mouse P388 cell line at 1 umol/L by MTT method. An outline of the steps:
as §1

The test system of assay [17] is Bel-7402. The assay can be described thus: Antiproliferative activity against human BEL-7402 cell line at 10 umol/L by SRB method. An outline of the steps: as §2
Assay [18] concerns HL-60. The assay can be described thus: Antiproliferative activity against human HL60 cell line at 1 umol/L by MTT method. An outline of the steps:
as §1

Assay [19] concerns Bel-7402. The assay can be described thus: Antiproliferative activity against human BEL-7402 cell line at 1 umol/L by SRB method. An outline of the steps:
as §2

Assay [20] relates to Bel-7402. The assay can be described thus: Antiproliferative activity against human BEL-7402 cell line at 100 umol/L by SRB method. An outline of the steps:
as §2

SMILES strings stand for the structures.

For the compound `Cc1cccnc1C1=NN=C(c2ncccc2C)NN1`, the Activity with P388 [1] amounted to 0%; in the assay with A549 [2] it was 2.6%; with P388 [3], 0%; in the assay with HL-60 [4] it was 13.6%; in the assay on P388 [5], 0%; in the assay on HL-60 [6] it was 2.6%. In addition, the Activity is recorded as 0% in the assay with A549 [7]; 0% with P388 [8]; 0% in the assay with A549 [9]; 0% in the assay on Bel-7402 [10]; 0% with A549 [11]; 17.2% in the assay on HL-60 [12]. For the same compound, the Activity in the assay with Bel-7402 [13] turned out to be 0%; with HL-60 [14], 96.3%; with A549 [15] it was 3.6%; with P388 [16], 0%; with Bel-7402 [17] it was 8.3%; in the assay on HL-60 [18], 2.9%. Further, the Activity in the assay with Bel-7402 [19] is on record as 0%; in the assay on Bel-7402 [20], 94.9%.
